NR2E3 ag-1 – human photoreceptor-specific nuclear receptor agonism. Q9Y5X4. CHO-S Gal4-NCOR/VP16-NR2E3 two-hybrid, luciferase. inhibition of corepressor binding, % at 3.98 µM. hit rate 0.35% among 360,000. AID 602229;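 active = inhibition above the mean of all tested compounds plus 3 SD, cut at about 70% in these data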;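 also: 0% = DMSO with NR2E3 transfected cells and 100% = cells lacking NR2E3 construct; higher means lower luciferase signal from less NR2E3 corepressor binding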
NR2E3 ag-2 – agonists of human nuclear receptor NR2E3; AID 2300; inhibition of corepressor binding, % at 4.78 µM; hit rate 0.12% among 320,000; GST-NR2E3/biotin-RetCOR TR-FRET, 1536-well;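 active = percent inhibition above the cutoff of mean plus 3 SD of all tested compounds, set per screening campaign, cut at about 20% in these data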;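 also: 0% = DMSO wells and 100% = biotin wells as full block of FRET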
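Material – GST-tagged NR2E3 plus biotinylated RetCOR corepressor · Quantity – NR2E3 fusion 1.35 nM · Times – 5 h incubation at 4 °C · Medium – pH 7.5 Tris-based buffer · Technique – TR-FRET, Eu(K)-anti-GST donor, streptavidin-D2 acceptor, ex 340, em 617/671 nm · Benchmarks – high control biotin, low control 0.6% DMSO · Format – 1536-well plates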
SMARCA2 act – activators of SMARCA2 function; activation, % at 9.1 µM; MG213 cells, MMTV-luciferase reporter, dexamethasone, overnight; hit rate 1% among 370,000; in the data active = activation above about 7.8%;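 also: 0% = vehicle wells and 100% = reference activator wells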
GalR3 antagonist – human GalR3 antagonism. O60755. HEK293 GalR3-CNG cAMP membrane potential fluorescence; galR3 body fused to GalR1 C-terminus. inhibition, % at 3 µM. hit rate 0.44% among 360,000. AID 651719;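 active = inhibition above the screen-wide average plus 3 SD, cut at about 13% in these data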;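 also: forskolin and galanin both at EC90 stimulate the cells; cAMP rise reported by CNG channel membrane potential dye signal; 0% = forskolin plus galanin with DMSO and 100% = forskolin alone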
Target sequence (O60755 1-299 limits assumed): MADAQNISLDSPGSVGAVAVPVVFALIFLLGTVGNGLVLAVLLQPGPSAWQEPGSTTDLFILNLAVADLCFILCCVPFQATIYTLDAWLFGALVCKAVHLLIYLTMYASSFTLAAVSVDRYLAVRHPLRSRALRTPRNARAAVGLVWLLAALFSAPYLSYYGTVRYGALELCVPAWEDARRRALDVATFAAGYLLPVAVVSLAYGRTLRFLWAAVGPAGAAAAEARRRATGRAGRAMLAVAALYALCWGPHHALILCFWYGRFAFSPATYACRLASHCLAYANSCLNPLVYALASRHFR
COUP-TFII inh – NR2F2 (human) inhibition, primary screen | HEK293T NGFI-A luciferase reporter, luminescence | inhibition, % at 8.6 µM | hit rate 0.7% among 370,000 | AID 686940;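 active = inhibition above a per-plate cutoff, mean inhibition of test wells between control levels plus 3 SD, cut at about 38% in these data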;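 also: cells cotransfected with COUP-TFII expression vector driving the NGFI-A reporter; 0% = median of COUP-TF2 test wells and 100% = reporter-only cells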
NR2E3 ag confirm – confirmation of human NR2E3 agonists; shares compounds with NR2E3 ag-1; inhibition, % at 3.98 µM; hit rate 51% among 2,300; CHO-S mammalian two-hybrid NR2E3-NCOR, luciferase luminescence;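 active = average inhibition above a cutoff equal to the mean inhibition of all tested compounds plus one SD, cut at about 70% in these data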;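 also: 0% = DMSO in NR2E3 cells and 100% = DMSO in cells lacking NR2E3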
VP16 counter – counter-screen for NR2E3 agonists: GAL4-VP16 reporter inhibitors | shares compounds with NR2E3 ag-1 | CHO-S GAL4-VP16 luciferase reporter, luminescence | inhibition, % at 3.98 µM | hit rate 29% among 2,300;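 active = mean inhibition above a cutoff equal to the average over all tested compounds plus one standard deviation, cut at about 70% in these data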;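 also: luciferase from a UAS reporter driven by GAL4-VP16 transactivation; 0% = DMSO with VP16-transfected cells and 100% = DMSO with cells lacking VP16; higher means less reporter light so more repression of VP16 activity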
The depositor's hits bear a star; . = not tested or not shown. Hits are enriched below; roughly 2.2% of the tested compounds scored in any of these assays.

SMILES	NR2E3 ag-1	NR2E3 ag-2	SMARCA2 act	GalR3 antagonist	COUP-TFII inh	NR2E3 ag confirm	VP16 counter
Cc1csc2c(N3CCN(C(=S)Nc4ccc(C(F)(F)F)cc4)CC3)ncnc12	92*	-2	-7	-6	-15	96*	87*
C=CCN1C(=O)[C@@H](CC(=O)NCCc2ccccc2OC)[C@]2(C(=O)OC)CCCCC=C12	.	.	0	.	1	.	.
CC(c1cc(F)ccc1O)c1c[nH]c2ccccc12 (centres undefined)	.	.	-2	.	9	.	.
CN1C(=O)CS(=O)c2ccc(C(=O)NCCC3=CCCCC3)cc21 (centres undefined)	48	0	2	1	33	3	12
CN(CCOC(=O)c1occ2ccccc12)C1CN(Cc2cn(Cc3ccccc3Cl)nn2)S(=O)(=O)C1 (centres undefined)	.	.	3	.	-5	.	.
COc1ccc(CNC(=O)c2ccc(Cl)c(S(=O)(=O)N3CCOCC3)c2)cc1OC	56	1	.	.	.	49	52
CC(=O)c1c(O)cc(O)c(C(C)=O)c1O	80*	3	.	.	.	85*	34
CC1(C)CC(=Cc2cc(O)ccc2[N+](=O)[O-])C(=O)c2ccccc21	98*	.	.	.	.	99*	71*
Cc1ccc(S(=O)(=O)Nc2cccc3cccnc23)cc1	97*	2	-11	-7	0	46	5
C=CCn1c(C)cc(C(=O)CSc2nc3ccccc3[nH]2)c1C	64	-2	-4	-6	37	33	-36
O=S(=O)(NCCN1CCOCC1)c1ccc(Oc2ccccc2Cl)cc1	53	-2	-2	-8	14	53	55
O=C(NCc1ccccc1)[C@H]1CCCN1C(=O)[C@H]1CCCN1C(=O)c1ccc(OC(F)(F)F)cc1	.	.	-3	-6	5	.	.
CC(NS(=O)(=O)OCC(Cl)(Cl)Cl)c1ccc(C(C)(C)C)cc1 (centres undefined)	59	1	-2	-6	4	-2	25
Cc1ccc(S(=O)(=O)/N=C2\C=C(Nc3ccc(O)cc3)C(=O)c3ccccc32)cc1	102*	.	.	.	.	100*	99*
COc1ccc(N2CCN(CCCNC(=O)CCc3cccc(F)c3)CC2)cc1	.	.	-2	.	-2	.	.
CCNc1nc(NCC)nc(-n2nc(C)cc2C)n1	55	1	3	-4	18	-5	-8
O=C(O)c1ccccc1NC(=O)C(c1ccccc1)c1ccccc1	-2	-1	-6	-3	0	.	.
COc1cccc(/C=N/Nc2ccc([N+](=O)[O-])cn2)c1O	103*	1	-2	-13	-55	99*	93*
CCOc1ccc(-n2c(SCC(=O)Nc3ccc(S(=O)(=O)Nc4cc(C)nc(C)n4)cc3)nnc2-c2ccc(C)cc2)cc1	.	.	-2	.	11	.	.
Cn1c(=O)c2c(nc(NCc3ccco3)n2C/C=C/c2ccccc2)n(C)c1=O	51	-1	-5	1	7	88*	71
C=CS(=O)(=O)N(Cc1ccc(Cl)c(Cl)c1)C[C@@H](O)CO	52	.	.	.	.	18	21
Cc1cc(C)n(CCNC(=O)c2cc(COc3ccc4ncccc4c3)on2)n1	30	4	-7	-5	23	.	.
Cc1ccc(OCc2cc(C(=O)N(C)Cc3cnn(-c4ccccc4C)c3)no2)cn1	80*	1	-1	-4	24	56	49
CC1(C)Cc2c(c(-c3ccccc3)nc3[nH][nH]c(=O)c23)CO1	-3	-1	0	-7	2	.	.
Oc1[nH]c2ccccc2c1N=NC(=S)N1CCOCC1	101*	-5	.	.	.	75*	38
SMILES	NR2E3 ag-1	NR2E3 ag-2	SMARCA2 act	GalR3 antagonist	COUP-TFII inh	NR2E3 ag confirm	VP16 counter
Cc1cc(C(=O)COC(=O)c2ccc3c(c2)OCO3)c(C)n1Cc1cccs1	90*	3	0	-6	8	77*	75*
COc1cnc(-c2ccccn2)[nH]c1=O	9	1	-4	-3	16	.	.
O=C(CCCCCN1C(=O)C2C3C=CC(C3)C2C1=O)Nc1cc(F)cc(F)c1 (centres undefined)	.	.	-5	.	31	.	.
Cc1cs/c(=N/C(=S)Nc2ccccc2)n1C	-162	7	1	7	-65	.	.
O=C(c1cnn(-c2ccccc2)c1)c1cc(Br)ccc1O	11	4	-1	-6	17	.	.
O=C(Nc1ccccc1)c1ccc(S(=O)(=O)N2CCCCC2)cc1	-7	5	-4	0	8	.	.
COc1ccc(C2CCc3cc4c(cc3C2=NO)OCO4)cc1OC (centres undefined)	67	.	-3	-2	-6	39	44

Source: PubChem (The Scripps Research Institute Molecular Screening Center)
